# What was measured:
# [1] = system: primary cortical cultured neurons; assay: Transient OGD followed by reoxygenation in primary neuronal cultures; format: cell-based, rat; details: for neuroprotection against OGD: primary neurons, 50 μM
# In short: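 Cortical neurons came from E17 Sprague Dawley rat embryos. They were plated at 3×10^5 cells/cm2 on poly-L-lysine, then kept in serum-free neurobasal/B27 medium. On day 8–10, cultures had 2 h OGD at 37°C (95% N2/5% CO2) in deoxygenated, glucose-free HEPES-buffered salt solution, pH 7.4. They then had 24 h normoxic reoxygenation in fresh medium. Test compound (50 μM) was present throughout. Viability was read by MTT, death by LDH.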
# [2] = system: rat primary cortical neurons; assay: NMDA induced cytotoxicity in primary neurons; format: cell-based; details: NMDA 100 μM; compounds 50 μM
# [3] = system: primary cortical cultures; format: cell-based, rat; details: drug 50 μM; for effect of GABAA blockade by picrotoxin on neuroprotection: picrotoxin 100 μM added 1 h before glutamate 100 μM, MTT at 24 h
# In short: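 Cortical neurons from E17 Sprague Dawley rat embryos, plated at 3×10^5 cells/cm2 on poly-L-lysine and switched to serum-free neurobasal/B27 at 24 h, were used at 10–11 DIV. Picrotoxin 100 μM was given 1 h before glutamate 100 μM, or omitted in a parallel run. Test compound or muscimol (50 μM final) followed 1 h after glutamate. MTT survival at 24 h was normalised to vehicle controls; mean ± SEM, n=6.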
# [4] = Brain bioavailability by LC-MS/MS; format: in vivo; details: mice, 20 min after i.p. administration; for MZ metabolite in the brain after NO-chimera administration: metabolite 22a from 32a, 26 from 28
# In short: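 Male C57BL/6 mice (8–10 weeks, 20–25 g) got one i.p. dose of 4.5 μmol/kg, equimolar with the parent methylthiazole, at 0.1 ml/25 g; four mice per drug. Brains were taken 20 min post-dose and extracted with cold acetonitrile/MeOH (1:1) plus internal standard. After homogenising, 4°C centrifugation and re-extraction, extracts were cleared at −20°C and dried under N2. Analytes were measured by C18 HPLC (formic acid gradient).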
# SH-SY5Y cell cultures = assay: Excitotoxic insults; format: cell-based, human; details: excitotoxic insults including glutamate, NMDA, OGD; data not shown
# rabbits = details: cited from earlier work
# [5] = system: rats with cognitive deficits in the cholinergic systems of the basal forebrain; details: cited from earlier work
# [6] = Stability of NO-chimera in neutral phosphate buffer; format: physicochemical; details: for stability in phosphate buffer: phosphate buffer 100 mM, pH 7.4, room temperature, HPLC-UV or LC-MS
# In short: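 NO-chimeras were incubated in 100 mM phosphate buffer, pH 7.4, at room temperature in the HPLC autosampler. Aliquots were injected repeatedly, at intervals set by each compound's stability (about 7 or 67 min). Analysis used reverse-phase C18 HPLC with UV at 254 nm and a water/methanol vs acetonitrile gradient with 0.1% formic acid. Percent remaining was the parent:internal-standard peak-area ratio over the time-zero value.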
compound,measurement,setting,value
"4-Butyl-1-[(4-methyl-5-thiazolyl)phenylmethyl]-1H-1,2,3-triazole [5a]",% normalized to CMZ after OGD,"[1]; test compounds 50 μM during 2-hour OGD and 24-hour reoxygenation, MTT assay at 24 h normalized to vehicle (0% survival) and CMZ (100% survival), mean ± SEM (n=6)",26.8 ± 5.2%
"Cc1ncsc1C(c1ccccc1)n1cc(-c2cccnc2)nn1 (centres unmarked) [5d, 3-[1-[(4-methyl-5-thiazolyl)phenylmethyl]-1H-1,2,3-triazol-4-yl]pyridine]",neuroprotection against NMDA induced cytotoxicity,[2],excellent neuroprotectant
same,neuroprotection against OGD,[1],excellent neuroprotectant
"Cc1ncsc1C(CO)c1ccccc1 (stereo not drawn) [22a, β-phenyl-4-methyl-5-thiazoleethanol]",effect of GABAA blockade by picrotoxin on neuroprotection,[3],mirrored that by muscimol
"Cc1ncsc1C(CO[N+](=O)[O-])c1ccccc1 (stereo not drawn) [32a, β-phenyl-(4-methyl-5-thiazolyl)ethane-1-nitrate]",brain bioavailability of NO-chimera,[4],good brain bioavailability
same,MZ metabolite in the brain after NO-chimera administration,[4],observed in the brain
"Cc1ncsc1CCCl [CMZ, clomethiazole, reference compound]",neuroprotection against NMDA induced cytotoxicity,[2],inhibited reproducibly
same,neuroprotection in SH-SY5Y cells,SH-SY5Y cell cultures,did not produce robust and reproducible neuroprotection
"Cc1ncsc1CCO [HMZ, 5-(2-hydroxyethyl)-4-methylthiazole]",anticonvulsant activity,rabbits,anticonvulsant agent
Cc1ncsc1CCO[N+](=O)[O-] [compound 1],learning and memory,[5],significantly improved learning and memory
"Cc1ncsc1C(c1ccccc1)n1cc(-c2cncc(O)c2)nn1 (centres unmarked) [compound 16, 5-[1-[(4-Methyl-5-thiazolyl)phenylmethyl]-1H-1,2,3-triazol-4-yl]-3-pyridinol]",neuroprotection against OGD,[1],retained neuroprotective efficacy comparable to CMZ
"Cc1ncsc1C(CO)n1cc(-c2cccnc2)nn1 (stereo not drawn) [compound 26, [1-[β-(4-Methyl-5-thiazolyl)ethanol]-4-(3-pyridinyl)]-1H-1,2,3-triazole]",effect of GABAA blockade by picrotoxin on neuroprotection,[3],intermediate neuroprotective mechanisms
"Cc1ncsc1C(CO[N+](=O)[O-])n1cc(-c2cccnc2)nn1 (stereo not drawn) [compound 28, β-(4-methyl-5-thiazolyl)-[4-(3-pyridinyl)-1H-1,2,3-Triazole-1-ethane]-1-nitrate]",stability in phosphate buffer,[6],stability over 5 days at room temperature
same,MZ metabolite in the brain after NO-chimera administration,[4],readily detected
"Cc1ncsc1C(CO[N+](=O)[O-])n1nncc1-c1cccnc1 (stereo not drawn) [compound 29, β-(4-methyl-5-thiazolyl)-[5-(3-pyridinyl)-1H-1,2,3-Triazole-1-ethane]-1-nitrate]",stability in phosphate buffer,[6],stability over 5 days at room temperature
"Cc1ncsc1C(Cc1ccccc1)O[N+](=O)[O-] (stereo not drawn) [compound 33, α-(Phenylmethyl)-(4-methyl-5-thiazolyl)methanenitrate]",stability in phosphate buffer,[6],stability over 5 days at room temperature
"Cc1ncsc1C(OC(=O)C1(CO[N+](=O)[O-])CC1)c1ccccc1 (centres unmarked) [compound 36, [1-[(nitrooxy)methyl]cyclopropanecarboxyl]-[(4-methyl-5-thiazolyl)phenylmethyl] ester]",half-life,"[6]; phosphate buffer, pH 7.4",~30 min
"Cc1ncsc1C(OCCOCCO[N+](=O)[O-])c1ccccc1 (centres unmarked) [compound 40, 1-nitrooxy-2-[2-[(4-methyl-5-thiazolyl)phenylmethoxy]ethoxy]ethane]",stability in phosphate buffer,[6],stability over 5 days at room temperature
"Cc1ncsc1C(OCCOCCO)c1ccccc1 (centres unmarked) [compound 41, [2-[(4-methyl-5-thiazolyl)phenylmethoxy]ethoxy]ethanol]",effect of GABAA blockade by picrotoxin on neuroprotection,[3],intermediate neuroprotective mechanisms
"Cc1ncsc1C(NC(=O)OCCCCO[N+](=O)[O-])c1ccccc1 (centres unmarked) [compound 43, N-[(4-Methyl-5-thiazolyl)phenylmethyl]-[4-(nitrooxy)butyl] carbamate]",stability in phosphate buffer,[6],stable
"Cc1ncsc1C(NC(=O)C1(CO[N+](=O)[O-])CC1)c1ccccc1 (centres unmarked) [compound 44, N-[(4-methyl-5-thiazolyl)phenylmethyl]-1-[(nitrooxy)methyl]cyclopropanecarboxamide]",stability in phosphate buffer,[6],stable
"NCc1cc(O)no1 [muscimol, Muscimol, reference compound]",neuroprotection against glutamate toxicity,"[3]; glutamate 100 μM, 24 h, MTT",effective neuroprotection
same,effect of GABAA blockade by picrotoxin on neuroprotection,[3],lost and reversed

# Source: publication PMC3680370 (Journal of medicinal chemistry, 2012)
